pIC50, pKd, pKi: −log10 of the molar value.
Experiments:
[1] = tested on: Blood; assay: Inhibition of IL-8 production in TNFalpha challenged human whole blood after 16 to 18 hrs; assay type: functional, tissue-based
How it was run: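 Heparinized blood from healthy nonmedicated donors, 50% final in RPMI 1640 with 10% human AB serum. Ten-point compound titration preincubated 1 h at 37 C, 5% CO2, then TNF-alpha 1 nM final added for 16-18 h. Plasma IL-8 measured by electrochemiluminescent antibody sandwich assay; IC50 is the mean of at least three independent dose-response curves.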

[2] = biological target: T1, Mitogen-activated protein kinase 14 (Homo sapiens, UniProt Q16539); assay: Inhibition of human recombinant p38alpha-mediated […] phosphorylation after 1 hr by HTRF assay
[3] = tested on: THP-1; assay: Inhibition of LPS-induced TNFalpha production in human THP1 cells after 3 hrs; assay type: functional, cell-based
How it was run: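 THP-1 cells at 1.5 x 10^6/mL in RPMI 1640, 10% heat-inactivated FBS, NEAA, 30 μM βME. 3-fold serial compound dilutions in DMSO, then LPS stimulation for 3 h at 37 C, 5% CO2. Secreted TNF-alpha read by electrochemiluminescent immunoassay; percent of DMSO control; IC50 is the mean of at least three independent curves.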

[4] = AUC (0 to infinity) in Sprague-Dawley rat at 2 mg/kg, po; assay type: ADME, organism-based; design: time infinity, dose 2 mg/kg, route oral; details: plasma
[5] = Half life in Sprague-Dawley rat at 2 mg/kg, iv; assay type: ADME, organism-based; design: dose 2 mg/kg, route intravenous; details: in vivo
[6] = Oral bioavailability in Sprague-Dawley rat at 2 mg/kg; assay type: ADME, organism-based; details: in vivo
[7] = Volume of distribution at steady state in Sprague-Dawley rat at 2 mg/kg, iv; assay type: ADME, organism-based; design: dose 2 mg/kg, route intravenous; details: in vivo, read-out: Vdss
[8] = Clearance in Sprague-Dawley rat at 2 mg/kg, iv; assay type: ADME, organism-based; design: dose 2 mg/kg, route intravenous; details: in vivo
[9] = biological target: T2, Nuclear receptor subfamily 1 group I member 2 (Homo sapiens, UniProt O75469); assay: Transactivation of human PXR expressed in HepG2 cells after 24 hrs by luciferase reporter gene assay; assay type: cell-based; details: hepg2, 24 h
T2 sequence (O75469 whole entry): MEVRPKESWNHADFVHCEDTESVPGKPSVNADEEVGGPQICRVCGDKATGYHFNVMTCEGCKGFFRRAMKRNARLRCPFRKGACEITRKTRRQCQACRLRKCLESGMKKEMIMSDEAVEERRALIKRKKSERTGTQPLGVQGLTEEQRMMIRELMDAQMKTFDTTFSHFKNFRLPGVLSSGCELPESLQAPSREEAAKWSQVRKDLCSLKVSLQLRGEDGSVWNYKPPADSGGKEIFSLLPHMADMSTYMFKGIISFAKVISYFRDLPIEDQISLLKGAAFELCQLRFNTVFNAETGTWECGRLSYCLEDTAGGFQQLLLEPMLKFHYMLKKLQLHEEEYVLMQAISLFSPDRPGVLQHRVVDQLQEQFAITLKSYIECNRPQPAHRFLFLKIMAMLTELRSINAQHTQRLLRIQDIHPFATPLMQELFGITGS
How it was run: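 HepG2 cells transfected with a CYP3A4-promoter luciferase reporter and human PXR cDNA. Compound added from DMSO stocks to final 2 and 10 μM in buffer and incubated 24 h. Luciferase activity read by chemiluminescence and reported as percent of the rifampin (10 μM) positive control.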

[10] = biological target: Cytochrome P450 3A4 (Homo sapiens, UniProt P08684); assay: Inhibition of CYP3A4; assay type: ADME
[11] = Plasma protein binding in human by ultrafiltration method; assay type: ADME, cell-free; details: read-out: PPB (converted)
[12] = Plasma protein binding in rat by ultrafiltration method; assay type: ADME, cell-free; details: read-out: PPB (converted)
[13] = biological target: T1, Mitogen-activated protein kinase 14; assay: Binding affinity to p38alpha by scintillation proximity assay
[14] = biological target: Tyrosine-protein kinase Lck (Homo sapiens, UniProt P06239); assay: Binding affinity to Lck by scintillation proximity assay
[15] = biological target: Mast/stem cell growth factor receptor Kit (Homo sapiens, UniProt P10721); assay: Binding affinity to c-Kit by scintillation proximity assay
[16] = biological target: Vascular endothelial growth factor receptor 2 (Homo sapiens, UniProt P35968); assay: Binding affinity to Kdr by scintillation proximity assay
[17] = in vitro; details: human, Caco-2
[18] = in vitro; details: human, Caco-2; remark: listed apart in the source
[19] = Homo sapiens, Blood, read-out: IC50
[20] = Homo sapiens, THP-1, 3 h, read-out: IC50

Sequence of Vascular endothelial growth factor receptor 2 (P35968 whole entry): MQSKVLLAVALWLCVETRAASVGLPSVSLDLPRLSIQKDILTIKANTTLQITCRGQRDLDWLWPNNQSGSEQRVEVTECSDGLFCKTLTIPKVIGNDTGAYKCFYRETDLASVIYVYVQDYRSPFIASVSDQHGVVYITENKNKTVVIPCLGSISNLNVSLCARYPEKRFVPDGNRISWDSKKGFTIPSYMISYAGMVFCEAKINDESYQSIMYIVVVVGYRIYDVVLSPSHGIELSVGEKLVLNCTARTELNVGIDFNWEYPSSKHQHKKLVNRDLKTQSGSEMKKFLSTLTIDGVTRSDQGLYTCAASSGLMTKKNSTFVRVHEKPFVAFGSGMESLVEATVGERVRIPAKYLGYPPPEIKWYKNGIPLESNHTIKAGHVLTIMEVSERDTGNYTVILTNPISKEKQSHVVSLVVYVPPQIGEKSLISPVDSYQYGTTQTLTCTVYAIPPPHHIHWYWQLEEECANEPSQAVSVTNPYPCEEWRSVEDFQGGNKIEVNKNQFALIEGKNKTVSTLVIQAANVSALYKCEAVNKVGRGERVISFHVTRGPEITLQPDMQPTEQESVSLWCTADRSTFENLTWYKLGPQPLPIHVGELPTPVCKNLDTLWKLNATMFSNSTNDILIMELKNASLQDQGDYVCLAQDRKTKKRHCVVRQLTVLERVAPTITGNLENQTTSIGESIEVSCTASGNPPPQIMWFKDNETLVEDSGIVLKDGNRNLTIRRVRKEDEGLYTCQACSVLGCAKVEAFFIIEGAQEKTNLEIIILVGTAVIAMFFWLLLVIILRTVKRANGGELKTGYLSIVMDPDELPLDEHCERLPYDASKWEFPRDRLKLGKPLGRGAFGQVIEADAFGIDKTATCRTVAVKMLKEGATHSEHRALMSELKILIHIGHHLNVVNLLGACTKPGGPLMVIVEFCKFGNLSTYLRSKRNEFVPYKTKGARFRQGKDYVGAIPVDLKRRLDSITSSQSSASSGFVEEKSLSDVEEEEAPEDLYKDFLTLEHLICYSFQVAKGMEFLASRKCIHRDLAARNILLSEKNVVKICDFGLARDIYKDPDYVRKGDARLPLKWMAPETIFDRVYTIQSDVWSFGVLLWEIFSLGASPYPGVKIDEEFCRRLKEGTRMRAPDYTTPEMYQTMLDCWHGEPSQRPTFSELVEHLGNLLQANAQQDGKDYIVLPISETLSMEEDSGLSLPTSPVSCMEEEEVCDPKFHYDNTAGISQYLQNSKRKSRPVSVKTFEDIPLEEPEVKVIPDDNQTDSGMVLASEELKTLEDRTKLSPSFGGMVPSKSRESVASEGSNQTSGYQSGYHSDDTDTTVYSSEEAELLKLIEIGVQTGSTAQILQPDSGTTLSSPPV
Sequence of Mast/stem cell growth factor receptor Kit (P10721 whole entry): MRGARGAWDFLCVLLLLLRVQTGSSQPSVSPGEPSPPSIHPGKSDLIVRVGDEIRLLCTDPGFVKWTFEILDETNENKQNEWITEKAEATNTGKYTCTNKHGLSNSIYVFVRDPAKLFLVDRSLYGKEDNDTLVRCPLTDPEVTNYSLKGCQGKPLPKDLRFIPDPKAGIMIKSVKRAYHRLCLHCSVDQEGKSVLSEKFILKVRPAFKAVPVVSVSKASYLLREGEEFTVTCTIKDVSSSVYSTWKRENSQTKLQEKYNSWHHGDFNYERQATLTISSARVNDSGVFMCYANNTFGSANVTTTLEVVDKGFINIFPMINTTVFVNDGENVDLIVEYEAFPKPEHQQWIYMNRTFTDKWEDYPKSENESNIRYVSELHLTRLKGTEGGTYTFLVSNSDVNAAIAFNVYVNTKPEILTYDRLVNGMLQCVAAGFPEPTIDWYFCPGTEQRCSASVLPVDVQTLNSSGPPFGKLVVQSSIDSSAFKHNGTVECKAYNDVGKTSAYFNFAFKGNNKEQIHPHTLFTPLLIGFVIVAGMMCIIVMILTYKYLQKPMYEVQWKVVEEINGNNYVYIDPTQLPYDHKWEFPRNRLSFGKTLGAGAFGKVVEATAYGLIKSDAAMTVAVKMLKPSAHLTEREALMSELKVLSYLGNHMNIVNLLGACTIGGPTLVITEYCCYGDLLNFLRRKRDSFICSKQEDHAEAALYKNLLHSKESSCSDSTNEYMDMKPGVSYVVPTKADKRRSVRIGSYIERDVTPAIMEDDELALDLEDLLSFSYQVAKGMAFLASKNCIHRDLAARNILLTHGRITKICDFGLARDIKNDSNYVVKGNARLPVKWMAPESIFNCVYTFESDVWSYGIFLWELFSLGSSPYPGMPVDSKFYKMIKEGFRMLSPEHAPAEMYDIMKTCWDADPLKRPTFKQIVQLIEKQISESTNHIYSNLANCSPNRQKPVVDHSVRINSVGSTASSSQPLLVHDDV
Sequence of Tyrosine-protein kinase Lck (P06239 whole entry): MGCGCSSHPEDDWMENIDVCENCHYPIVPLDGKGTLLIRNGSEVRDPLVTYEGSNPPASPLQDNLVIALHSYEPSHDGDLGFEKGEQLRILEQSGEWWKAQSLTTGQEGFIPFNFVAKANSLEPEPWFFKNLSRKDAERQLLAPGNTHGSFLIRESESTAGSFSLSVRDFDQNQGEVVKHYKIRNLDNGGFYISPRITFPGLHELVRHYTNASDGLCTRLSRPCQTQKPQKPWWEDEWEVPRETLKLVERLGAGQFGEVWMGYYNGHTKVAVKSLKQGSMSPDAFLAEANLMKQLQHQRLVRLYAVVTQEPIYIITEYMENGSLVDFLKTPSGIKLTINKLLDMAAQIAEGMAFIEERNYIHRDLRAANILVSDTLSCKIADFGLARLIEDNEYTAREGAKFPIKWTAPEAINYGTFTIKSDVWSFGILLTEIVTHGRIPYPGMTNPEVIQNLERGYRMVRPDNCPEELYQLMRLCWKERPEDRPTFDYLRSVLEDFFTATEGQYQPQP
T1 sequence (Q16539 whole entry): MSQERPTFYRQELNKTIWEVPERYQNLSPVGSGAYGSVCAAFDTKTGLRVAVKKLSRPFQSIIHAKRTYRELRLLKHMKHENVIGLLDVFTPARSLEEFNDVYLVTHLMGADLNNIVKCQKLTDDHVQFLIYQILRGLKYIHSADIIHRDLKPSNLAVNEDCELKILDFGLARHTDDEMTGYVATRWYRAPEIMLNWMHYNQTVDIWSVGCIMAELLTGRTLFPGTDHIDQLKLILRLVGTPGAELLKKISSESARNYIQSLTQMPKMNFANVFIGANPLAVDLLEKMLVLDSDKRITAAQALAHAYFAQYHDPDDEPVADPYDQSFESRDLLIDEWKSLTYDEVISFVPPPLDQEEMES
Sequence of Cytochrome P450 3A4 (P08684 whole entry): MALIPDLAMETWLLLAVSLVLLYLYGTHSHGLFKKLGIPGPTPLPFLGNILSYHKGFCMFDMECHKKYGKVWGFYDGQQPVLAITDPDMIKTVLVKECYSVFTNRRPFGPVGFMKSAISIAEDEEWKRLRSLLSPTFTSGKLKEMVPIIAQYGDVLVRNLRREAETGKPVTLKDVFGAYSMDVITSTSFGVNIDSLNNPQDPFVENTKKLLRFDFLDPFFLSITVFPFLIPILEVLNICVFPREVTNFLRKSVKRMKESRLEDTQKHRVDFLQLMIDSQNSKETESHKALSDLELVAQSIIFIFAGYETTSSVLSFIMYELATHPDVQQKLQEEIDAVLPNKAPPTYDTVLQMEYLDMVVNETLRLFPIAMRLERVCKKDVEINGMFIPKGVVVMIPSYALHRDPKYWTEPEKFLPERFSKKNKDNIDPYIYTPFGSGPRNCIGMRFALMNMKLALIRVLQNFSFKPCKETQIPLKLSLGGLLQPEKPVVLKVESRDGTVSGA

Row | SMILES | pIC50 [1, 19] | pKi [2] | pIC50 [3, 20] | AUC(0-inf) [4] | half-life [5] | bioavailability [6] | Vd [7] | clearance [8] | further results
1 | Cc1ccc(C(=O)O)cc1-c1cc2cnn(-c3c(F)cccc3F)c2n(C)c1=O | < 5.60 | 6.34 | 6.20 |  |  |  |  |  | 
2 | Cc1ccc(C(=O)NC2CC2)cc1-c1cc2c(C)nn(-c3c(F)cccc3F)c2n(C)c1=O | 7.40 | 8.10 | 8.57 |  |  |  |  |  | 
3 | CNc1noc2c(-c3cc4cnn(-c5c(F)cccc5F)c4n(C)c3=O)c(C)ccc12 |  | 8.70 |  | 515 ng·h/mL | 3.5 h | 27% | 1.89 L/kg | 17.6 mL/min/kg | pIC50 [1]: 8.27; pIC50 ([3]; thp-1): 8.92
4 | Cc1c(F)cc(C(=O)NC2CC2)cc1-c1cc2cnn(-c3c(F)cccc3F)c2n(C)c1=O | 8.77 | 9.10 | 9.40 |  |  |  |  |  | 
5 | Cc1ccc(C(=O)NC2CC2)cc1-c1cc2cnn(-c3ncccc3C(F)(F)F)c2n(C)c1=O | 7.62 | 8.64 | 7.84 |  |  |  |  |  | 
6 | CCn1c(=O)c(-c2cc(C(=O)NC3CC3)ccc2C)cc2cnn(-c3ccc(F)cc3F)c21 | 8.62 | 9.22 | 9.30 |  |  |  |  |  | Activity [9]: Not Active; pIC50 [10]: 5.80
7 | Cn1c(=O)c(-c2cc(C(=O)NC3CC3)ccc2Cl)cc2cnn(-c3c(F)cccc3F)c21 |  |  | 9.05 | 8860 ng·h/mL | 6.3 h | 73% | 1.47 L/kg | 2.75 mL/min/kg | fraction unbound [11]: 0.038; fraction unbound [12]: 0.032
8 | Cc1ccc(C(=O)NC2CC2)cc1-c1cc2cnn(-c3ccccc3F)c2n(C)c1=O |  |  |  |  |  |  |  |  | pKd [13]: 9.74; pKd [14]: 4.40; pKd [15]: 5.77; pKd [16]: 4.40
9 | Cc1ccc(C(=O)NC2CC2)cc1-c1cc2cnn(-c3cc(F)ccc3F)c2n(C)c1=O | 8.43 | 8.72 | 8.80 | 782 ng·h/mL | 2.2 h | 10% | 0.955 L/kg | 4.12 mL/min/kg | 
10 | Cc1ccc(C(=O)NC2CC2)cc1-c1ccc2c(-c3ccccc3F)nncc2c1 |  |  |  |  |  |  |  |  | pKd [13]: 10.30; pKd [14]: 6.28; pKd [15]: 8.62; pKd [16]: 6.49
11 | Cc1ccc(C(=O)NC2CC2)cc1-c1cc2cnn(-c3ccc(F)cc3F)c2n(C)c1=O | 8.41 |  | 8.82 | 5120 ng·h/mL | 7.7 h | 73% | 1.69 L/kg | 2.88 mL/min/kg | pKd [14]: 4.40; pKd [15]: 4.89; Papp A→B [17]: 20 ×10⁻⁶ cm/s; fraction unbound [11]: 0.07; pKd [16]: 4.40; fraction unbound [12]: 0.075; Papp B→A [18]: 29 ×10⁻⁶ cm/s
12 | Cc1ccc(C(=O)NC2CC2)cc1-c1cc2cnn(-c3ccccc3Cl)c2n(C)c1=O | 8.06 | 9.05 | 8.96 |  |  |  |  |  | 
13 | Cc1ccc(C(=O)NC2CC2)cc1-c1cc2cnn(-c3ccccc3C)c2n(C)c1=O | 7.92 | 8.72 | 8.40 |  |  |  |  |  | 
14 | Cc1ccc(C(=O)Nc2ccon2)cc1-c1cc2cnn(-c3c(F)cccc3F)c2n(C)c1=O | 8.82 | 9.00 | 9.52 |  |  |  |  |  | 
15 | Cc1ccc(C(N)=O)cc1-c1cc2cnn(-c3c(F)cccc3F)c2n(C)c1=O | 8.19 | 8.82 | 8.41 | 2390 ng·h/mL | 2.4 h | 37% | 1.1 L/kg | 5.2 mL/min/kg | 
16 | Cc1ccc(C(=O)NC2(C)CC2)cc1-c1cc2cnn(-c3c(F)cccc3F)c2n(C)c1=O | 7.96 | 8.77 | 8.57 |  |  |  |  |  | 

From ChEMBL document CHEMBL1156338 (J Med Chem, 2010)
